Experimental data reported in paper PMC2812011 (Cancer cell, 2009).

How the values were obtained:
TEL-Tyk2 = experiment: Stat5 phosphorylation in Ba/F3 TEL-Tyk2 cells; format: cell-based; settings: at or below 1 µM
LN-17 cells = experiment: LN-17 prostate cancer cells: pStat3, MTS viability, Annexin V; format: cell-based, human
MDA-MB-468 xenografts = experiment: MDA-MB-468 xenograft tumor growth; format: in vivo, mice; settings: MDA-MB-468, 50 mg/kg p.o. once daily, 30 d; p < 0.001, n=7
Jak2 kinase = Jak2 kinase (Homo sapiens, UniProt O60674); experiment: Jak2 kinetic studies; format: biochemical
Sequence of Jak2 kinase (O60674 808-1132): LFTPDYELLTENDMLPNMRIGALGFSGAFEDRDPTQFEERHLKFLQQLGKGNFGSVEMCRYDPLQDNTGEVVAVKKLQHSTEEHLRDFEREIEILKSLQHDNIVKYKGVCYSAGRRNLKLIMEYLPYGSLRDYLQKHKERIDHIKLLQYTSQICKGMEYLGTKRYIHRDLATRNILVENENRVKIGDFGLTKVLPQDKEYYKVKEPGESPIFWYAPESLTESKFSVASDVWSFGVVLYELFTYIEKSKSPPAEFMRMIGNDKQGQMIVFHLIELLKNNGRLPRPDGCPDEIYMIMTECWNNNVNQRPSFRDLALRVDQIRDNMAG

TEL-Jak3 = experiment: Stat5 phosphorylation in Ba/F3 TEL-Jak3 cells; format: cell-based; settings: at or below 1 µM
MDAH2774 xenografts = experiment: MDAH2774 xenograft tumor growth; format: in vivo, mice; settings: 26 d, p < 0.001, n=10
pStat3 Tyr705 [1] = experiment: pStat3 in MEF-Stat3-YFP tumor lysates; format: in vivo, mice; settings: 2 h post treatment, 50 mg/kg
[2] = system: DU145, MDAH2774, and MDA-MB-468 cells; experiment: 72 h viability assay in solid tumor cell lines; format: cell-based; settings: Homo sapiens
TEL-Jak2 = TEL-Jak2 (Homo sapiens, UniProt O60674+P41212); experiment: Stat5 phosphorylation in Ba/F3 TEL-Jak2 cells; format: cell-based
Sequence of TEL-Jak2 (O60674 849-1132 limits assumed, one chain of several): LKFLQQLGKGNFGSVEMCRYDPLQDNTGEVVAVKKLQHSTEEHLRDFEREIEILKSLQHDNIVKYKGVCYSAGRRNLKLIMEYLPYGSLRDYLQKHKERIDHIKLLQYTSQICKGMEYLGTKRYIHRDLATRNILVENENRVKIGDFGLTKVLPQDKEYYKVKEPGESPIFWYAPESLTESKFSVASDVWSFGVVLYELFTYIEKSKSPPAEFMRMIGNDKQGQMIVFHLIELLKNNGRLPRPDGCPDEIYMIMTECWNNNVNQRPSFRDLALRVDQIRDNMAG

TEL-Jak1 = experiment: Stat5 phosphorylation in Ba/F3 TEL-Jak1 cells; format: cell-based; settings: at or below 1 µM
pStat3 Tyr705 [3] = experiment: Pharmacodynamics in xenograft tumor lysates and sections; format: in vivo, mice
Aurora A = Aurora A in kinase panel; format: biochemical
How it was run: (§1)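 Kinase selectivity panel of 82 kinases chosen to span the kinome by binding-site similarity and gatekeeper residue. Each kinase was assayed with ATP at or near its Km. The test compound was tested at three concentrations: 0.01, 0.10 and 1.0 µM. Percent inhibition was scored, and kinases inhibited by more than 50% were counted.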

DU145 xenografts = experiment: DU145 xenograft tumor growth; format: in vivo, mice; settings: DU145, 50 mg/kg p.o. once daily, 26 d; p < 0.001, n=7
[4] = system: 786-0 xenografts expressing Stat3C; experiment: 786-0 Stat3C xenograft tumor growth; format: in vivo, mice; settings: 786-0 expressing Stat3C, 50 mg/kg, 41 d
[5] = system: 786-0 renal cell carcinoma vector control xenografts; experiment: 786-0 vector control xenograft tumor growth; format: in vivo, mice; settings: 50 mg/kg, 41 d, p = 0.038, n = 10
pStat3 Tyr705 [6] = experiment: Constitutive pStat3 in DU145, MDA-MB-468 and MDAH2774 cells; format: cell-based, human; settings: 2 h, DU145, MDA-MB-468, MDAH2774
MEF-Stat3-YFP tumors = experiment: MEF-Stat3-YFP tumor growth in athymic mice; format: in vivo; settings: 50 mg/kg p.o. once daily, relative to vehicle; p = 0.001, n=6
Jak1 = settings: enzymatic assays, at Km ATP
panel of 82 kinases = experiment: Kinase selectivity panel of 82 kinases; format: biochemical; settings: 0.10 µM, at or near Km for ATP; count includes Jak2
How it was run: as §1

Cc1cc(Nc2nc(N[C@@H](C)c3ncc(F)cn3)ncc2Cl)n[nH]1 [AZD1480]
inhibition of STAT5 phosphorylation (TEL-Tyk2): little or no inhibition | pStat3 Tyr705 (LN-17 cells; 24 h): Dose-dependent inhibition | apoptotic markers Annexin V and PARP cleavage (LN-17 cells; 72 h): dose-dependent increase | viability (LN-17 cells; MTS, 72 h, charcoal-stripped FBS): loss of viability | growth inhibition (MDA-MB-468 xenografts): 111% | Ki (Jak2 kinase): 0.00026 µM | inhibition of STAT5 phosphorylation (TEL-Jak3): little or no inhibition | growth inhibition (MDAH2774 xenografts; MDAH2774, 10 mg/kg twice daily p.o.): 71% | growth inhibition (MDAH2774 xenografts; MDAH2774, 30 mg/kg twice daily p.o., tumor regression): 139% | pStat3 Tyr705 in tumors (pStat3 Tyr705 [1]): abolished | GI50 [2]: 2.4 to 5.4 µM | IC50 (TEL-Jak2): 0.046 µM | inhibition of STAT5 phosphorylation (TEL-Jak1): little or no inhibition | pHisH3 staining (mitotic marker) (pStat3 Tyr705 [3]; MDAH2774 xenografts, 30 mg/kg, up to 16h post-dose): No modulation | recovery of pStat3 Tyr705 expression (pStat3 Tyr705 [3]; by 16 h after single 30 mg/kg dose, MDAH2774 xenografts): fully recovered | duration of significant inhibition of pStat3 (pStat3 Tyr705 [3]; single dose of 30 mg/kg, MDAH2774 xenografts): > 10 h | expression of p44/42 pMAPK and pAKT Ser473 in tumors (pStat3 Tyr705 [3]; treated tumors compared to control animals): No significant change | inhibition of pStat3 Tyr705 in tumor lysates (pStat3 Tyr705 [3]; xenografts harvested 2 h post treatment): Complete inhibition | Aurora A enzyme activity (Aurora A): inhibited | growth inhibition (DU145 xenografts): 81% | growth inhibition [4]: no growth inhibition | growth inhibition [5]: 48% | inhibition of constitutive pStat3 Tyr705 (pStat3 Tyr705 [6]; 0.1 µM): Significant inhibition | inhibition of constitutive pStat3 Tyr705 (pStat3 Tyr705 [6]; 0.25 –0.5 µM): near ablation of signal | tumor growth inhibition (MEF-Stat3-YFP tumors): 58% | lethal toxicity or weight loss (doses tested, 26 days of dosing): No lethal toxicity or weight loss | red blood cell counts (mouse, in vivo, 10 mg/kg): no changes | red blood cell counts decrease (mouse, in vivo, 30 mg/kg): approximately 13% | Jak2 selectivity over Jak1 (Jak1): marginal selectivity over Jak1 | kinases inhibited by greater than 50% (panel of 82 kinases): 11/82
